Tests used:
Cytochrome P450 3A4 [1] = target: T1, Cytochrome P450 3A4 (Homo sapiens, UniProt P08684); test: Inhibition of human CYP3A4; format: ADME
Cytochrome P450 3A4 [2] = target: T1, Cytochrome P450 3A4; test: Inhibition of human CYP3A4 in human liver microsomes preincubated with NADPH; format: ADME, Microsome
CYP3A4 = CYP3A4 (Homo sapiens, UniProt P08684); test: Selective ratio of human CYP3A4 IC50 to human CYP3A4 IC50 with pre-incubation; format: ADME; details: read-out: Ratio IC50
[3] = target: Hepatocyte growth factor receptor (Homo sapiens, UniProt P08581); test: Inhibition of c-Met by HTRF assay
Mus musculus [4] = test: Toxicity in mouse xenografted with TPR-Met expressing NIH/3T3 up to 100 mg/kg, po over 22 days q.d; format: organism-based, NIH3T3; set-up: dose 100 mg/kg, route oral; details: in vivo, 528 h
Procedure, shortened: (§1)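 NIH3T3 cells transfected with human TPR-Met, implanted as xenograft in mice. Dosing by oral gavage once daily at 3, 10, 30 and 100 mg/kg for 22 days, starting 24 h after tumor cell implantation. Vehicle: 2% HMPC, 1% Tween in water pH 2.2 w/MSA. Tumor growth and body weight followed; n = 12 per group, mean ± standard error. AUC(0-24) taken at ED50 and ED90.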

[5] = AUC (0 to infinity) in Sprague-Dawley rat at 2 mg/kg, po; format: ADME, organism-based; set-up: time infinity, dose 2 mg/kg, route oral; details: plasma
Procedure, shortened: (§2)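 Male Sprague-Dawley rats, n=3. Intravenous dosing at 0.25 mg/kg in DMSO or in 20% hydroxypropyl beta-cyclodextrin in water pH 3.5 w/MSA. Oral dosing at 2 mg/kg in 2% HMPC, 1% Tween in water pH 2.2 w/HCl.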

[6] = Half life in Sprague-Dawley rat at 0.25 mg/kg, iv in 20% hydroxypropyl beta-cyclodextrin in water pH 3.5 w/MSA vehicle; format: ADME, organism-based; set-up: dose 0.25 mg/kg, route intravenous; details: in vivo
Procedure, shortened: (§3)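 Male Sprague-Dawley rats, n=3, dosed intravenously at 0.25 mg/kg in 20% hydroxypropyl beta-cyclodextrin in water (pH 3.5, adjusted with MSA). In the same study, a separate oral arm used 2 mg/kg in 2% HMPC/1% Tween in water (pH 2.2, HCl) to derive bioavailability.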

[7] = Intrinsic clearance in rat liver microsomes; format: ADME, Microsome
Procedure, shortened: (§4)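 Intrinsic clearance was measured in vitro in rat, mouse and human liver microsomes.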

[8] = Oral bioavailability in Sprague-Dawley rat at 2 mg/kg; format: ADME, organism-based; details: in vivo; procedure, shortened: as §2
[9] = Clearance in Sprague-Dawley rat at 0.25 mg/kg, iv in 20% hydroxypropyl beta-cyclodextrin in water pH 3.5 w/MSA vehicle; format: ADME, organism-based; set-up: dose 0.25 mg/kg, route intravenous; details: in vivo; procedure, shortened: as §3
NIH3T3 = test: Antitumor activity against TPR-Met expressing NIH/3T3 xenografted in mouse dosed po over 22 days q.d; format: functional; details: 528 h; procedure, shortened: as §1
[10] = Volume of distribution at steady state in Sprague-Dawley rat at 0.25 mg/kg, iv in 20% hydroxypropyl beta-cyclodextrin in water pH 3.5 w/MSA vehicle; format: ADME, organism-based; set-up: dose 0.25 mg/kg, route intravenous; details: in vivo, read-out: Vdss; procedure, shortened: as §2
Mus musculus [11] = test: Inhibition of HGF-induced c-Met phosphorylation in BALB/c mouse liver at 30 mg/kg, po after 12 hrs by electrochemiluminescent assay; format: functional
Procedure, shortened: (§5)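 Mice were given 30 mg/kg by oral gavage in 2% HMPC, 1% Tween in water pH 2.2 w/MSA, then challenged with HGF. HGF-induced c-Met phosphorylation in liver was quantified at several time points. Plasma and liver drug levels were measured alongside. n = 3, mean ± standard deviation.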

[12] = Plasma protein binding in rat at 5 ug/ml; format: ADME, cell-free; details: read-out: PPB (converted)
Procedure, shortened: (§6)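 Plasma protein binding was measured by equilibrium dialysis at 5 µg/mL.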

Homo sapiens = species: Homo sapiens; test: Plasma protein binding in human at 5 ug/ml; details: read-out: PPB (converted)
[13] = Intrinsic clearance in mouse liver microsomes; format: ADME, Microsome; procedure, shortened: as §4
[14] = target: Voltage-gated inwardly rectifying potassium channel KCNH2 (Homo sapiens, UniProt Q12809); test: Inhibition of human ERG
Mus musculus [15] = species: Mus musculus; test: Inhibition of HGF-induced c-Met phosphorylation in BALB/c mouse liver after 6 hrs by electrochemiluminescent assay; format: functional; procedure, shortened: as §5
[16] = Intrinsic clearance in human liver microsomes; format: ADME, Microsome; procedure, shortened: as §4
[17] = AUC (0 to 24 hrs) in mouse at ED90, po; format: ADME, organism-based; set-up: time < 24 hr, route oral; details: plasma; procedure, shortened: as §1
Mus musculus [18] = species: Mus musculus; test: Inhibition of HGF-induced c-Met phosphorylation in BALB/c mouse plasma after 6 hrs by electrochemiluminescent assay; format: functional; procedure, shortened: as §5
[19] = AUC (0 to 24 hrs) in mouse at ED50, po; format: ADME, organism-based; set-up: time < 24 hr, route oral; details: plasma; procedure, shortened: as §1
Heart = test: Cardiotoxicity in rabbit heart assessed as electrocardiographic parameters up to 3 uM; format: toxicity, tissue-based, Oryctolagus cuniculus
[20] = Plasma protein binding in mouse at 5 ug/ml; format: ADME, cell-free; details: read-out: PPB (converted); procedure, shortened: as §6
[21] = Volume of distribution at steady state in Sprague-Dawley rat at 0.25 mg/kg, iv in DMSO vehicle; format: ADME, organism-based; set-up: dose 0.25 mg/kg, route intravenous; details: in vivo, read-out: Vdss; procedure, shortened: as §2
[22] = Half life in Sprague-Dawley rat at 0.25 mg/kg, iv in DMSO vehicle; format: ADME, organism-based; set-up: dose 0.25 mg/kg, route intravenous; details: in vivo; procedure, shortened: as §2
[23] = Clearance in Sprague-Dawley rat at 0.25 mg/kg, iv in DMSO vehicle; format: ADME, organism-based; set-up: dose 0.25 mg/kg, route intravenous; details: in vivo; procedure, shortened: as §2

Structure (SMILES): COc1ccc2c(OCc3nnc4ccc(-c5cc(F)cc(F)c5)nn34)ccnc2c1
- IC50 (Cytochrome P450 3A4 [1]): > 50 µM
- IC50 (Cytochrome P450 3A4 [2]): 8.3 µM

Structure (SMILES): COc1ccc2c(OCc3nnc4ccc(-c5cc(F)c(F)c(F)c5)nn34)ccnc2c1
- IC50 shift (CYP3A4): 14
- IC50 [3]: 0.005 µM
- IC50 (Cytochrome P450 3A4 [1]): 29 µM
- IC50 (Cytochrome P450 3A4 [2]): 2 µM

Structure (SMILES): COc1ccc2c(OCc3nnc4ccc(-c5ccc(F)c(F)c5)nn34)ccnc2c1
- IC50 (Cytochrome P450 3A4 [1]): > 50 µM
- IC50 (Cytochrome P450 3A4 [2]): 6.4 µM

Structure (SMILES): COc1cnc2c(NCc3nnc4ccc(-c5cc(F)c(F)c(F)c5)nn34)ccnc2c1
- IC50 (Cytochrome P450 3A4 [1]): > 50 µM
- IC50 (Cytochrome P450 3A4 [2]): 16 µM

Structure (SMILES): COc1cnc2c(NCc3nnc4ccc(-c5ccc(F)c(F)c5)nn34)ccnc2c1
- IC50 (Cytochrome P450 3A4 [1]): > 50 µM
- IC50 (Cytochrome P450 3A4 [2]): 9.1 µM

Structure (SMILES): COc1ccc2c(O[C@H](C)c3nnc4ccc(-c5ccccc5)nn34)ccnc2c1
- IC50 (Cytochrome P450 3A4 [1]): 18 µM
- IC50 (Cytochrome P450 3A4 [2]): 8.9 µM

Structure (SMILES): COc1ccc2c(NCc3nnc4ccc(-c5ccccc5)nn34)ccnc2c1
- IC50 shift (CYP3A4): > 1
- IC50 [3]: 1.37 µM
- IC50 (Cytochrome P450 3A4 [1]): > 50 µM
- IC50 (Cytochrome P450 3A4 [2]): 50 µM

Structure (SMILES): COc1cnc2c(NCc3nnc4ccc(-c5cc(C)ns5)nn34)ccnc2c1
- Activity (Mus musculus [4]): Non-toxic
- AUC(0-inf) [5]: 3500 ng·h/mL
- half-life [6]: 1.76 h
- microsomal CLint [7]: 59 µL/min/mg
- bioavailability [8]: 30.5%
- clearance [9]: 3.08 mL/min/kg
- ED50 (NIH3T3): 3.3 mg/kg
- ED90 (NIH3T3): 22 mg/kg
- Vd [10]: 0.303 L/kg
- IC50 (Cytochrome P450 3A4 [1]): > 50 µM
- inhibition in vivo at 30 mg/kg (Mus musculus [11]): > 50%
- fraction unbound at 5 ug/ml [12]: 0.007
- fraction unbound at 5 ug/ml (Homo sapiens): 0.025
- microsomal CLint [13]: 60 µL/min/mg
- Ki [14]: 1.6 µM
- EC90 (Mus musculus [15]): 1.8 µM
- microsomal CLint [16]: 24 µL/min/mg
- AUC(0-t) at 24 h [17]: 4.7 µM·h
- EC90 (Mus musculus [18]): 0.136 µM
- AUC(0-t) at 24 h [19]: 0.43 µM·h
- IC50 (Cytochrome P450 3A4 [2]): 26 µM
- Activity (Heart): Non-toxic

Structure (SMILES): COc1ccc2c(SCc3nnc4ccc(-c5ccccc5)nn34)ccnc2c1
- IC50 shift (CYP3A4): 0.64
- IC50 [3]: > 6.67 µM
- IC50 (Cytochrome P450 3A4 [1]): 4.5 µM
- IC50 (Cytochrome P450 3A4 [2]): 7 µM

Structure (SMILES): COc1ccc2c(OCc3nnc4ccc(-c5cc(C)ns5)nn34)ccnc2c1
- IC50 (Cytochrome P450 3A4 [1]): 17 µM
- IC50 (Cytochrome P450 3A4 [2]): 4.8 µM

Structure (SMILES): COc1cnc2c(NCc3nnc4ccc(-c5cc(F)cc(F)c5)nn34)ccnc2c1
- fraction unbound at 5 ug/ml [20]: 0.023
- Vd [21]: 0.201 L/kg
- AUC(0-inf) [5]: 31100 ng·h/mL
- microsomal CLint [7]: 53 µL/min/mg
- bioavailability [8]: 62%
- half-life [22]: 3.84 h
- IC50 (Cytochrome P450 3A4 [1]): > 50 µM
- fraction unbound at 5 ug/ml [12]: 0.002
- fraction unbound at 5 ug/ml (Homo sapiens): 0.008
- microsomal CLint [13]: 49 µL/min/mg
- Ki [14]: 0.2 µM
- microsomal CLint [16]: 47 µL/min/mg
- IC50 (Cytochrome P450 3A4 [2]): 29 µM
- clearance [23]: 0.717 mL/min/kg

Structure (SMILES): COc1ccc2c(O[C@@H](C)c3nnc4ccc(-c5ccccc5)nn34)ccnc2c1
- IC50 (Cytochrome P450 3A4 [1]): 14 µM
- IC50 (Cytochrome P450 3A4 [2]): 3.9 µM

From ChEMBL document CHEMBL1156101, “Discovery and optimization of potent and selective triazolopyridazine series of c-Met inhibitors” (Bioorg Med Chem Lett, 2009)
